Reference: ChEMBL document CHEMBL1135980, “Novel angular benzophenazines: dual topoisomerase I and topoisomerase II inhibitors as potential anticancer agents” (J Med Chem, 2002)

Columns and labels:
[1] = tested on: NCI-H69; assay: Cytotoxicity measured using the H69 parental (H69/P) human small cell lung carcinoma cell line; assay type: functional, cell-based
Outline: (§1)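 H69/P (parental) or H69/LX4 (P-glycoprotein-overexpressing) human SCLC cells; compound added, then 5-6 days incubation; proliferation read with Alamar Blue.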

[2] = tested on: NCI-H69; assay: Cytotoxicity measured using the drug resistant, P-glycoprotein (Pgp) expressing human small cell lung carcinoma cell line H69/LX4; assay type: functional, cell-based; outline: as §1
[3] = tested on: NCI-H69; assay: Rf is the resistance factor and is the ratio of the IC50 on the resistant cell line over the IC50 on the parental H69/P cell line; assay type: functional, Homo sapiens
Outline: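 Resistance factor computed as IC50 in H69/LX4 (Pgp-overexpressing) divided by IC50 in H69/P. Both IC50s come from a 5-6 day Alamar Blue proliferation assay.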

[4] = tested on: COR-L23; assay: Cytotoxicity measured using the COR-L23 parental (COR-L23/P) human non small cell lung carcinoma cell line; assay type: functional, cell-based
Outline: (§2)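 COR-L23/P (parental) or COR-L23/R (MRP-overexpressing) human NSCLC cells; compound added, then 5-6 days incubation; proliferation read by sulforhodamine B staining.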

[5] = tested on: COR-L23; assay: Cytotoxicity measured with the drug resistant human non small cell lung carcinoma cell line COR-L23 (COR-L23/R) which over expresses multidrug resistance associated with protein(MRP); assay type: functional, cell-based; outline: as §2
[6] = Rf is the resistance factor and is the ratio of the IC50 on the resistant cell line over the IC50 on the parental COR-L23/P cell line; settings: human
Outline: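 Resistance factor computed as IC50 in COR-L23/R (MRP-overexpressing) divided by IC50 in COR-L23/P. Both IC50s come from a 5-6 day sulforhodamine B proliferation assay.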

Rf [6] | Compound | IC50 [1] [nM] | IC50 [2] [nM] | Rf [3] | IC50 [4] [nM] | IC50 [5] [nM]
 | CN(C)CCNC(=O)c1cccc2nc3ccc4cc([N+](=O)[O-])ccc4c3nc12 | 49 | 69 | 1.4 |  | 
 | CN(C)CCCOc1cccc2c1ccc1nc3cccc(C(=O)NCCN(C)C)c3nc12 | 116 | 91 | 0.8 |  | 
1.4 | CN(C)CCNC(=O)c1cccc2nc3ccc4ccccc4c3nc12 |  | 130 | 1.9 | 102 | 140
 | CN(C)CCNC(=O)c1cccc2nc3ccc4c(OCC#N)cccc4c3nc12 | 28 | 24 | 0.9 |  | 
 | COc1cccc2c1ccc1nc3cccc(C(=O)NC(CCO)CN(C)C)c3nc12 (configuration not stated) | 26 | 28 | 1.1 |  | 
 | COc1ccc2c(ccc3nc4cccc(C(=O)NCCN(C)C)c4nc32)c1OC | 436 | 804 | 1.8 |  | 
 | COc1cc(C(=O)NCCN(C)C)c2nc3c(ccc4c(OC)cccc43)nc2c1 | 19 | 25 | 1.3 |  | 
 | COc1cccc2c1ccc1nc3cccc(C(=O)NC(C)(C)CN(C)C)c3nc12 | 435 | 642 | 1.5 |  | 
 | COc1cccc2c1ccc1nc3cccc(C(=O)NCCN4CCCCC4)c3nc12 | 156 | 330 | 2.1 |  | 
 | COc1cccc2c1ccc1nc3cccc(C(=O)NCC(C)N(C)C)c3nc12 (configuration not stated) | 101 | 126 | 1.2 |  | 
1.4 | COc1cccc2c1ccc1nc3cccc(C(=O)NCCN(C)C)c3nc12 |  | 49 | 1.4 | 14 | 20
 | COCCOc1cccc2c1ccc1nc3cccc(C(=O)NCCN(C)C)c3nc12 | 90 | 124 | 1.4 |  | 
 | CN(C)CCNC(=O)c1cccc2nc3ccc4c(N)cccc4c3nc12 | 111 | 193 | 1.7 |  | 
 | CC(=O)Nc1cccc2c1ccc1nc3cccc(C(=O)NCCN(C)C)c3nc12 | 468 | > 5000 | >10.7 |  | 
 | CN(C)CCNC(=O)c1cccc2nc3ccc4c(NCC#N)cccc4c3nc12 | 103 | 155 | 1.5 |  | 
 | CN(C)CCNC(=O)c1cccc2nc3ccc4c(OCC(N)=O)cccc4c3nc12 | 89 | 328 | 3.7 |  | 
 | COc1cccc2c1ccc1nc3cccc(C(=O)NCCCN(C)C)c3nc12 | 470 | 597 | 1.3 |  | 
1.2 | COc1ccc2c(ccc3nc4cccc(C(=O)NCCN(C)C)c4nc32)c1 | 141 | 185 | 1.3 | 68 | 79
 | COC(=O)C(CN(C)C)NC(=O)c1cccc2nc3ccc4c(OC)cccc4c3nc12 (configuration not stated) | 468 | > 5000 | >10 |  | 
 | COc1cccc2c1ccc1nc3cccc(C(=O)N[C@H](CO)CN(C)C)c3nc12 | 20 | 25 | 1.2 |  | 
 | CN(C)CCNC(=O)c1cccc2nc3ccc4c(S(C)(=O)=O)cccc4c3nc12 | 1360 | 3810 | 2.8 |  | 
 | CCOc1cccc2c1ccc1nc3cccc(C(=O)NCCN(C)C)c3nc12 | 49 | 182 | 3.7 |  | 
 | COc1cccc2c1ccc1nc3cc(Cl)cc(C(=O)NCCN(C)C)c3nc12 | 20 | 21 | 1 |  | 
 | CCNC(=O)Oc1cccc2c1ccc1nc3cccc(C(=O)NCCN(C)C)c3nc12 | 64 | 103 | 1.6 |  | 
 | CC(=O)Oc1cccc2c1ccc1nc3cccc(C(=O)NCCN(C)C)c3nc12 | 24 | 67 | 2.8 |  | 
